hiPSC survival – increases survival of single human iPS cells. survival enhancement, % at 20 µM. hiPSC single-cell survival, ATPlite luminescence; 100% = ROCK inhibitor wells, 0% = DMSO. 360,000 compounds, 0.044% hits; in the data active = survival enhancement above about 18%;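 also: cells exposed to compounds for 16 hours before the ATP read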
CCR6 antag – blocks CCL20-driven beta-arrestin recruitment at human CCR6; P51684; AID 493098; CHO-K1 CCR6 PathHunter beta-arrestin, luminescence, CCL20-stimulated; 340,000 compounds, 0.49% hits; inhibition, % at 20 µM;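 active = compounds whose inhibition of the agonist-driven luminescence signal at 20 µM reaches about 50%, limit read from the data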;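 also: cells stimulated with CCL20 at 14 nM final; plate controls were DMSO with CCL20 for no effect and DMSO without agonist for full effect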
Target sequence (P51684 whole entry, looked up): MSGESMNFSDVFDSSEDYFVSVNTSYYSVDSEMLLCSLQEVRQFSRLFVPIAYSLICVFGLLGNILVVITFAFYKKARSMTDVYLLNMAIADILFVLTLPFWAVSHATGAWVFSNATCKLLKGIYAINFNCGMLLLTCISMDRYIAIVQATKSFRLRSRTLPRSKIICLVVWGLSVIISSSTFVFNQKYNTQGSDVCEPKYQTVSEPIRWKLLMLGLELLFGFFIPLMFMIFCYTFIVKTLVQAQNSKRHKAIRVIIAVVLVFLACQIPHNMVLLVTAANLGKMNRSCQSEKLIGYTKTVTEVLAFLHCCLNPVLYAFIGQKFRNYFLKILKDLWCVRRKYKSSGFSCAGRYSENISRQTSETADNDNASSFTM
APJ ag – activates the human apelin receptor APJ; P35414; CHO-K1 APJ PathHunter beta-arrestin, luminescence; 0% DMSO wells, 100% apelin; activation, % at 20 µM; 330,000 compounds, 0.11% hits; AID 2520;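 active = activation more than six SD over the plate average, tested at 20 µM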;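 also: 0% = DMSO alone and 100% = apelin-13 at 10 nM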
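Test system: CHO-K1 APJ beta-arrestin complementation cell line. Amount: cell density 1000 per well. Controls: DMSO negative, 10 nM Apelin-13 positive. Signal: luminescent beta-gal fragment complementation, chemiluminescent substrate. Read-out basis: agonist-driven arrestin binding to APJ. Timing: compound stimulation 90 min at 25 °C, detection 60 min.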
APJ antag – APJ receptor antagonism; AID 2521; 330,000 compounds, 0.32% hits; CHO-K1 APJ beta-arrestin complementation, luminescence; P35414; inhibition, % at 20 µM;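 active = inhibition above about 40% at 20 µM, limit read from the data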;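 also: cells challenged with 10 nM apelin-13 agonist together with compound; plate controls were apelin-13 plus DMSO wells for no effect and DMSO wells lacking apelin-13 for full effect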
CXCR6 block – inhibitors of human CXCR6 receptor | O00574 | CHO-K1 PathHunter CXCR6 beta-arrestin, luminescence | inhibition, % at 20 µM | 360,000 compounds, 0.36% hits | AID 602244; in the data active = inhibition above about 34%, passing the limit was not always enough;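 also: antagonist mode with CXCL16 agonist at 10 nM final; 0% = 10 nM CXCL16 with DMSO and 100% = unstimulated wells without agonist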
DAGLB inh – blocks human DAGLB lipase activity; HEK293T DAGLB membrane lysate, EnzChek fluorogenic substrate; AID 504411; inhibition, % at 5.17 µM; Q8NCG7; 340,000 compounds, 0.059% hits; in the data active = inhibition above about 34%;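 also: 0% = enzyme with vehicle and 100% = wells lacking enzyme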
APJ antag confirm – confirmation of human APJ apelin receptor antagonists | APJ beta-arrestin recruitment, luminescence, antagonist mode | inhibition, % at 20 µM | shares compounds with APJ antag | 950 compounds, 66% hits | AID 2766; in the data active = inhibition above about 50%
Starred values were filed as active, the others as inactive; . = not tested or not shown. Hits are enriched below; roughly 0.86% of the tested compounds scored in any of these assays.

SMILES	hiPSC survival	CCR6 antag	APJ ag	APJ antag	CXCR6 block	DAGLB inh	APJ antag confirm
CC(=O)c1cccc(Nc2nc(-c3cccc([N+](=O)[O-])c3)cs2)c1	-0.4	5.9	-18.0	51.8*	1.5	-1.8	-20.8
N#CC(c1ccccc1)c1ccc2c(C(F)(F)F)cc(C(F)(F)F)nc2n1 (stereo not drawn)	4.4	53.1*	-5.3	41.7*	22.8	28.2	87.8*
CCOC(=O)c1c(NC(=O)CN2CCCc3ccccc32)sc(C(C)=O)c1C	-1.3	-28.6	-3.3	-4.9	-14.2	-2.8	.
Cc1[nH]n(-c2ccccc2)c(=O)c1C(C[N+](=O)[O-])c1ccc(F)cc1 (stereo not drawn)	-1.5	16.3	1.3	45.0*	11.2	-1.1	16.4
O=C1OC(c2ccc(F)cc2)=C/C1=C\c1ccc(O)cc1	-0.3	52.1*	-5.8	42.6*	34.9	2.1	73.6*
CCCCOc1ccc(C(=O)N/C(=C/C=C/c2ccccc2)C(=O)NCCO)cc1	0.1	8.7	-1.6	43.4*	-3.6	-0.2	-13.6
O=C(NCc1ccncc1)C1CCCCC1	1.5	5.8	1.5	-4.2	7.4	-2.5	.
CCOc1ccc(C(=O)NC(=S)Nc2cccnc2)cc1[N+](=O)[O-]	1.8	33.8	-5.1	43.1*	17.2	3.0	43.2
O=C(OCC(=O)c1ccc(Cl)cc1Cl)c1ccccn1	-0.5	47.6	-10.2	61.8*	26.1	1.4	88.7*
O=[N+]([O-])c1c(NCc2ccco2)ccc2nonc12	-0.1	-0.2	3.1	-52.0	-6.4	.	.
Cc1cccc(NC(=O)c2ccc(S(=O)(=O)N3CCC(C)CC3)cc2)n1	0.9	-2.0	12.1	-18.7	-5.1	-5.0	.
Cc1nsc(Nc2ccc([N+](=O)[O-])cc2)c1C#N	-0.6	55.7*	-8.5	70.7*	49.6*	-0.3	88.0*
COc1ccc(NC(=O)CN(c2ccc(OC)cc2)S(=O)(=O)c2c(C)nn(C)c2C)cc1	-0.3	8.5	1.4	2.4	-1.7	1.9	.
CCC1CCCCN1C(=O)CCn1c(=O)oc2ccccc21 (stereo not drawn)	-0.1	1.4	-1.3	-0.2	3.1	0.3	.
CC(C)c1ccc(NC(=O)CN2C(=O)COc3ccc(S(=O)(=O)N4CCOCC4)cc32)cc1	-0.1	-1.3	-4.5	45.3*	8.4	1.8	-13.1
O=C(CCC(=O)OCC(=O)c1ccc(Cl)cc1Cl)Nc1cccc2cccnc12	-1.2	62.4*	-11.6	64.3*	12.0	3.2	92.4*
Cc1ccc(C(=O)COC(=O)CNC(=O)C(c2ccccc2)c2ccccc2)cc1[N+](=O)[O-]	-0.7	58.4*	-14.9	64.5*	22.7	-4.3	66.7*
CC(=O)Nc1ccc(C(=O)OCC(=O)c2ccc(C)c([N+](=O)[O-])c2)cc1	5.1	23.2	-5.0	10.4	-5.2	0.3	.
COC(=O)[C@]12CCCCC=C1N(Cc1ccco1)C(=O)[C@H](CC(=O)NCCCN1CCCC1=O)C2	1.9	.	.	.	3.8	.	.
Cn1cccc1C(C#N)(CC#N)c1cccc(F)c1C#N (stereo not drawn)	1.9	7.0	-0.3	18.7	4.0	-3.4	.
Cc1ccccc1-n1c(Cn2c(=O)sc3ccccc32)nnc1SCC(=O)N1CCOCC1	-1.2	5.4	-0.4	52.0*	-1.5	-1.9	18.7
O=C(C1CC1)N1N=C(c2ccc(Cl)cc2)CC1(O)C(F)(F)F (stereo not drawn)	1.1	12.4	-1.4	2.7	2.9	-11.5	.
NS(=O)(=O)c1ccc(N=Nc2c(=O)[nH]n3c(=O)c4c([nH]c23)CCCC4)cc1	7.6	35.4	-8.6	45.3*	24.7	7.7	58.0*
COc1ccc(CN(C(=O)/C=C/C(=O)c2ccc(OC)cc2O)C(C(=O)NC2CCCCC2)c2ccncc2)cc1 (stereo not drawn)	-2.4	1.6	-5.2	8.5	4.8	1.3	.
CCCCN(CCCNC(=O)CN1C(=O)COc2ccc(S(=O)(=O)N3CCC(C)CC3)cc21)Cc1ccccc1	-0.7	43.8	-5.9	23.6	13.7	-7.5	.
SMILES	hiPSC survival	CCR6 antag	APJ ag	APJ antag	CXCR6 block	DAGLB inh	APJ antag confirm
Cc1ccc(C)c(-c2cc(C(=O)NNC(=S)NCC(C)C)c3ccccc3n2)c1	-0.5	35.2	-6.5	44.7*	3.0	-0.2	27.9
CCn1c(O)c(N=Nc2ccc3ccccc3n2)c2ccccc21	-0.4	13.2	-2.4	12.7	4.5	-3.8	.
Cc1cccn2c(=O)c(/C=C(\C#N)C(=O)NCc3ccccc3)c(N3CCC(C(N)=O)CC3)nc12	-0.1	2.6	0.3	40.7*	9.1	-1.0	36.8
O=C1CN(C(=O)COc2ccc(Br)cc2)c2ccccc2N1	-0.2	-15.1	-2.1	5.8	-6.3	-0.1	.
CC1=Nc2ccccc2/C1=C/c1sc(=N)n(-c2nccs2)c1O	0.2	48.9	-10.7	46.3*	17.5	7.2	52.8*
CC(C)(C)OC(=O)NCCCCCNC(=O)c1[nH]cnc1C(=O)Nc1cc(Br)ccc1F	4.3	.	.	.	10.3	-0.5	.
COc1cc(/C=C2\SC(=S)N(NC(=O)c3ccccc3OC)C2=O)ccc1O	-0.4	66.0*	-10.8	65.9*	50.2*	3.6	99.7*
COc1ccccc1/C=C/C(=O)Nc1ccc(S(=O)(=O)Nc2cc(C)on2)cc1	-0.5	9.6	-6.5	4.2	1.8	4.0	.
O=C(O)C1CC2C3CC(C(=O)O)C(C3)C2C1 (stereo not drawn)	3.0	8.0	.	.	-1.0	0.1	.
CCOC(=O)C1=C(C)N=c2s/c(=C/c3cccc([N+](=O)[O-])c3O)c(=O)n2C1c1ccc(OC)cc1OC (stereo not drawn)	0.4	63.6*	-7.3	56.6*	40.8*	13.6	97.8*
CCN1CCN(c2ccc(NC(=O)CC3OC(=O)c4ccccc43)cc2C)CC1 (stereo not drawn)	2.7	.	.	.	-1.6	-2.0	.
O=C(C[n+]1ccc(-c2cc(C(=O)Nc3cccc(C(F)(F)F)c3)c3ccccc3n2)cc1)c1cccc([N+](=O)[O-])c1	-0.5	37.8	-4.8	52.0*	27.4	8.2	63.1*
O=C(CCl)c1ccc2c(c1)CCN2C(=O)C1CC1	.	.	0.1	27.5	.	.	.
CC(C)NC(=O)C1(C)CCCN1Cc1csc2ccccc12 (stereo not drawn)	-1.3	.	.	.	2.3	.	.
CC(=O)Nc1nc(-c2ccccc2)c(-c2ccccc2)o1	-0.4	6.7	-7.7	-6.3	-7.3	-1.3	.
COc1cc(/C=C2\SC(=S)N(NS(=O)(=O)c3ccccc3)C2=O)ccc1O	-0.1	39.2	-4.6	40.8*	34.5	3.8	73.2*
COc1cc(/C=C2\SC(=S)N(NC(=O)c3cccc(O)c3)C2=O)ccc1O	-0.2	55.6*	-7.5	40.7*	42.0*	2.1	94.6*
CCN1C(=O)[C@H]2[C@H]3CN=C(SC)N3[C@@](C)(C(=O)OC)[C@H]2C1=O	-0.7	-10.0	.	.	0.3	-1.5	.
O=[N+]([O-])c1ccc(N2CCN(S(=O)(=O)c3ccccc3)CC2)c2cccnc12	2.2	52.0*	-5.5	45.8*	31.1	-2.6	64.7*
O=C(C1=C(Nc2ccccc2)c2ccccc2S(=O)(=O)N1)c1ccccc1	0.4	69.9*	-6.2	45.1*	33.0	7.0	72.5*
